# Source: ChEMBL document CHEMBL1268845, “A convenient synthesis and molecular modeling study of novel purine and pyrimidine derivatives as CDK2/cyclin A3 inhibitors” (Bioorg Med Chem, 2010)
# Tests used:
# [1] = system: CDK2/cyclin A3 (Marthasterias glacialis); experiment: Inhibition of starfish CDK2/cyclin A3 by ELISA
# [2] = Cytotoxicity against mouse EAC cells after 48 hrs; type: functional; details: Ehrlich
# Summary of the method: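 EAC cells were harvested by needle aspiration of ascitic fluid from pre-inoculated female Swiss albino mice and maintained by weekly intraperitoneal transplantation. They were suspended in saline at 2.5 × 10^6 per mL and exposed for 48 h to serial dilutions from 10^-9 to 10^-4 M in DMSO/saline. The read-out was GI50.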
Compound,IC50 [1] [µM],GI50 [2] [µM]
COc1cc(/C=N/c2c(C#N)nc(=O)[nH]c2NS(=O)(=O)c2ccc(C)cc2)cc(OC)c1,35,19
COc1cccc(/C=N/c2c(C#N)nc(=O)[nH]c2NS(=O)(=O)c2ccc(C)cc2)c1OC,36,21
Cc1ccc(S(=O)(=O)NC(=O)N/C(C#N)=C(\N)C#N)cc1,32,12
Cc1ccc(S(=O)(=O)NC(=N)c2[nH]c(=O)[nH]c2C#N)cc1,45,28
Cc1ccc(S(=O)(=O)n2c3c([nH]c2=O)C(C(N)=O)=NC(C)(C)N3)cc1,14,15
CC(=O)CC1(C)N=C(C(N)=O)c2[nH]c(=O)n(S(=O)(=O)c3ccc(C)cc3)c2N1 (stereo unspecified),13,16
COc1ccc(/C=N/C(C#N)=C(/C#N)NC(=O)NS(=O)(=O)c2ccc(C)cc2)cc1,39,10
COc1cc(OC)c(/C=N/C(C#N)=C(/C#N)NC(=O)NS(=O)(=O)c2ccc(C)cc2)c(OC)c1,38,26
COc1cc(/C=N/C(C#N)=C(/C#N)NC(=O)NS(=O)(=O)c2ccc(C)cc2)cc(OC)c1,42,25
COc1cccc(/C=N/C(C#N)=C(/C#N)NC(=O)NS(=O)(=O)c2ccc(C)cc2)c1OC,43,27
COc1ccc(/C=N/c2c(C#N)nc(=O)[nH]c2NS(=O)(=O)c2ccc(C)cc2)cc1,39,17
COc1cc(OC)c(/C=N/c2c(C#N)nc(=O)[nH]c2NS(=O)(=O)c2ccc(C)cc2)c(OC)c1,38,16
Nc1nc(OC[C@H]2CCC(=O)N2)c2nc[nH]c2n1,35,18
